Measured values reported in ChEMBL document CHEMBL1124035, “1-Amino-substituted 4-methyl-5H-pyrido[4,3-b]indoles (gamma-carbolines) as tricyclic analogues of ellipticines: a new class of antineoplastic agents” (1988).

Tests used:
Mus musculus [1] = assay: Median survival day in L1210 leukemia mice model when a dose of 20 mg/kg administered intravenously; assay type: functional; conditions: route intravenous
Outline: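 L1210 leukaemia in CDF1 hybrid male or female mice, 10 per group. At D0, 10^5 viable cells were inoculated ip, followed by a single iv dose on D1. Median survival day was recorded, and T/C was calculated as treated/control median survival × 100.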

Mus musculus [2] = assay: Median survival day of B16 melanoma infected mice when a dose of 10 mg/kg administered intraperitoneally; assay type: functional; conditions: route intraperitoneal
Outline: (§1)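 B16 melanoma in hybrid BD F1 mice. At D0 each mouse was inoculated ip with 0.5 mL of homogenate made from 1 g of tumour in 10 mL of physiological serum. Compounds were given ip daily at the stated doses for 9 days (D1-9), with cis-platinum 0.5 mg/kg under the same schedule as positive control.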

Mus musculus [3] = assay: Antitumor activity against P388 cells at a dose of 40 mg/kg administered intraperitoneally to P388 leukemia model; assay type: functional; conditions: route intraperitoneal
Outline: (§2)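 Mice were inoculated ip with 10^6 P388 leukemia cells at D0, then given a single ip drug dose on D1. Weight change was recorded. T/C % = median survival day of treated / controls × 100; survivors counted at D30; 10 mice per dose group, 20 controls.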

Mus musculus [4] = assay: Antitumor activity against P388 cells at a dose of 80 mg/kg administered intraperitoneally to P388 leukemia model; assay type: functional; conditions: dose 40 mg/kg; route intraperitoneal; in the assay text read “40 mg/kg” for “80 mg/kg”; outline: as §2
Mus musculus [5] = assay: In vivo toxicity test on P388 cells at a dose of 100 mg/kg administered intravenously to P388 leukemia mice model; assay type: functional; conditions: route intravenous
Outline: (§3)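 Mice (10 per group) were inoculated ip at D0 with 10^6 P388 leukemia cells and given a single iv dose at D1. Read-outs were weight change (g), median survival day, T/C % versus controls and survivors at D30.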

Mus musculus [6] = assay: Survivors at day D30 when a dose of 20 mg/kg administered intravenously to L1210 leukemia mice model; 0/10; assay type: functional; conditions: route intravenous
Mus musculus [7] = assay: Weight change in g when a dose of 2.5 mg/kg administered intraperitoneally B16 melanoma infected mice; assay type: functional; conditions: route intraperitoneal
Outline: (§4)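 Hybrid BDF1 mice were inoculated ip at D0 with 0.5 mL of B16 melanoma homogenate (1 g tumor in 10 mL physiological serum). Drug was given ip daily on days 1-9, with cis-platinum 0.5 mg/kg as positive control on the same schedule.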

Mus musculus [8] = assay: Survivors at day 30 when a dose of 50 mg/kg administered intravenously to P388 leukemia mice model; 0/10; assay type: functional; conditions: route intravenous
Mus musculus [9] = assay: Antitumor activity against C38 adenocarcinoma cells at a dose of 50 mg/kg administered intravenously to mice; tumor volume at D32 (T/C); assay type: functional, MC-38; conditions: route intravenous
Outline: (§5)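 Hybrid BD F1 mice, 10 per group, were implanted sc with a standard 3-mm3 C38 colon adenocarcinoma fragment. Drugs were given iv at the stated doses on D1 or on D2 + D9. Read-out was tumor size in treated versus control mice (T/C) at the day stated.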

Mus musculus [10] = assay: Survivors at day 60 when a dose of 5 mg/kg to B16 melanoma infected mice; 3/10
Mus musculus [11] = assay: Survivors at day 60 when a dose of 2.5 mg/kg to B16 melanoma infected mice; 0/10
Mus musculus [12] = assay: Weight change in g when a dose of 100 mg/kg (iv) to P388 leukemia model; assay type: functional; outline: as §3
Mus musculus [13] = assay: Median survival day of B16 melanoma infected mice, when a dose of 10 mg/kg administered intraperitoneally; assay type: functional; conditions: route intraperitoneal; outline: as §1
Mus musculus [14] = assay: Median survival day of B16 melanoma infected mice, when a dose of 2.5 mg/kg administered intraperitoneally; assay type: functional; conditions: route intraperitoneal; outline: as §1
Mus musculus [15] = assay: Antitumor activity against P388 cells at a dose of 20 mg/kg administered intraperitoneally to mice; assay type: functional; conditions: route intraperitoneal
Mus musculus [16] = assay: Antitumor activity against P388 leukemia in mice at a dose of 1.5 mg/kg administered intraperitoneally for 5 days; assay type: functional; conditions: route intraperitoneal
Outline: (§6)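 CDF1 hybrid male or female mice, 10 per group, were inoculated ip with 10^6 viable P388 cells on day 0. Drugs in distilled water were given ip (0.1 mL/10 g body weight) daily D1-5. Vehicle, 5-fluorouracil and BD 84 were given the same way. T/C = median survival day of treated / controls × 100; T/C > 128% was significant; cures counted at D60.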

Mus musculus [17] = assay: Weight change in g when a dose of 20 mg/kg (iv) to L1210 leukemia mice model; assay type: functional
Outline: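 Mice received 10^5 L1210 leukemia cells ip at D0, then a single iv drug dose at D1. Read-outs were weight change (g), median survival day, T/C % and survivors at D30.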

Mus musculus [18] = assay: Antitumor activity against P388 leukemia in intraperitoneally for 5 days; assay type: functional; outline: as §6
Mus musculus [19] = assay: Antitumor activity against C38 adenocarcinoma cells at a dose of 50 mg/kg administered intravenously in mice; tumor volume at D38 (T/C); assay type: functional, MC-38; conditions: route intravenous; outline: as §5
Mus musculus [20] = assay: Median survival day in B16 melanoma cell line when a dose of 2.5 mg/kg administered intraperitoneally to mice; assay type: functional; conditions: route intraperitoneal; outline: as §1
Mus musculus [21] = assay: Median survival day in P388 leukemia model when a dose of 80 mg/kg administered intraperitoneally; assay type: functional; conditions: route intraperitoneal
Outline: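 P388 leukaemia in CDF1 hybrid mice, 10 per group. At D0, 10^6 viable cells were inoculated ip, followed by a single ip dose of drug in distilled water on D1. Weight change, median survival day, T/C (treated/control median survival × 100) and survivors at D30 were recorded. Controls were 20 mice.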

Mus musculus [22] = assay: Antitumor activity against P388 cells at a dose of 40 mg/kg administered intraperitoneally P388 Leukemia model; assay type: functional; conditions: route intraperitoneal; outline: as §2
Mus musculus [23] = assay: Antitumor activity against B16 melanoma cells at a dose of 30 mg/kg administered intraperitoneally to mice; assay type: functional; conditions: route intraperitoneal
Outline: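 Hybrid BD F1 mice were inoculated ip at D0 with 0.5 mL of B16 melanoma homogenate (1 g tumor in 10 mL physiological serum). Drugs were given ip daily D1-9. Cisplatin 0.5 mg/kg was the positive control under the same schedule.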

Mus musculus [24] = assay: Weight change in g when a dose of 5 mg/kg administered intraperitoneally in B-16 melanoma infected mice; assay type: functional; conditions: route intraperitoneal; outline: as §4
Mus musculus [25] = assay: Weight change in g when a dose of 20 mg/kg administered intraperitoneally in B-16 melanoma infected mice; assay type: functional; conditions: route intraperitoneal; outline: as §4
Mus musculus [26] = assay: Survivors at day 30 when a dose of 20 mg/kg to P388 leukemia model; 0/10; assay type: functional
Mus musculus [27] = assay: Survivors at day 60 when a dose of 20 mg/kg to B16 melanoma infected mice; 5/10; assay type: functional
Mus musculus [28] = assay: Survivors at day 60 when a dose of 5 mg/kg to B16 melanoma infected mice; 0/10; assay type: functional
Mus musculus [29] = assay: Survivors at day 60 when a dose of 2.5 mg/kg to B16 melanoma infected mice; 0/10; assay type: functional
Mus musculus [30] = assay: Weight change in g when a dose of 80 mg/kg administered intraperitoneally to P388 leukemia model; conditions: route intraperitoneal

CCN(CC)CCCNc1ncc(C)c2c1c1cc(O)ccc1n2C
Median survival day (Mus musculus [1]): 11.8 | Median survival day (Mus musculus [2]): 19.3 | T/C (Mus musculus [3]): 202% | T/C (Mus musculus [4]): 202% | T/C (Mus musculus [5]): 223% | Survivors (Mus musculus [6]): 0 | Weight change (Mus musculus [7]): 0.6 g | Survivors (Mus musculus [8]): 0 | Tumor volume (Mus musculus [9]): 18% | Survivors (Mus musculus [10]): 3 | Survivors (Mus musculus [11]): 0

Cc1cnc(NCCCN(C)C)c2c3cc(O)ccc3n(C)c12
Weight change (Mus musculus [12]): -0.25 g | Median survival day (Mus musculus [13]): 11.75 | Median survival day (Mus musculus [14]): 32.6 | T/C (Mus musculus [15]): 164% | T/C (Mus musculus [16]): 164% | Weight change (Mus musculus [17]): -1.1 g | T/C (Mus musculus [18]): Toxic | Tumor volume (Mus musculus [19]): 0%

CCN(CC)CCCNc1[nH]cc(C)c2nc3ccc(O)cc3c1-2
Median survival day (Mus musculus [20]): 34 | Median survival day (Mus musculus [21]): 2.3 | T/C (Mus musculus [22]): 136% | T/C (Mus musculus [23]): 33% | Weight change (Mus musculus [24]): -0.1 g | Weight change (Mus musculus [25]): -0.8 g | Survivors (Mus musculus [26]): 0 | Survivors (Mus musculus [27]): 5 | Survivors (Mus musculus [28]): 0 | Survivors (Mus musculus [29]): 0 | Weight change (Mus musculus [30]): -1.7 g
